ChEMBL document CHEMBL1275351, “Novel spirotetracyclic zwitterionic dual H(1)/5-HT(2A) receptor antagonists for the treatment of sleep disorders” (J Med Chem, 2010)

Columns and labels:
[1] = Selectivity ratio of pKi for human alpha1A adrenergic receptor to pKi for human Alpha-1B adrenergic receptor
[2] = biological target: 5-hydroxytryptamine receptor 2A (Homo sapiens, UniProt P28223); assay: Antagonist activity at human 5HT2A receptor expressed in HEK cells assessed as inhibition of intracellular calcium accumulation by aequorin assay; type: functional, cell-based, HEK293
Chain of 5-hydroxytryptamine receptor 2A (Homo sapiens, UniProt P28223) (P28223 whole entry): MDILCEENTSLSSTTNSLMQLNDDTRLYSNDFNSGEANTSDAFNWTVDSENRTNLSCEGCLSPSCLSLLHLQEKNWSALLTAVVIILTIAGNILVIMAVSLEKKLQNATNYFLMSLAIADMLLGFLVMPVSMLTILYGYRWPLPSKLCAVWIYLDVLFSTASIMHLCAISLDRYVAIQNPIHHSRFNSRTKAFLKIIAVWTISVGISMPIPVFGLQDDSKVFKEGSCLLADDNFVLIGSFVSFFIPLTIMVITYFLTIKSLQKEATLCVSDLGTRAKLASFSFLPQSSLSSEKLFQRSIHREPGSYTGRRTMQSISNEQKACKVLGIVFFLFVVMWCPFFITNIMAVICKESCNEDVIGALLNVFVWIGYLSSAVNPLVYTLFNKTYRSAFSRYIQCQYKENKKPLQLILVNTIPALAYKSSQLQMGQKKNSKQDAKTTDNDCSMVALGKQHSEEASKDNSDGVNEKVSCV

Histamine H1 receptor [3] = biological target: Histamine H1 receptor (Homo sapiens, UniProt P35367); assay: Antagonist activity against human histamine H1 receptor expressed in CHO cells by FLIPR assay; type: functional, cell-based
Chain of Histamine H1 receptor (Homo sapiens, UniProt P35367) (P35367 whole entry): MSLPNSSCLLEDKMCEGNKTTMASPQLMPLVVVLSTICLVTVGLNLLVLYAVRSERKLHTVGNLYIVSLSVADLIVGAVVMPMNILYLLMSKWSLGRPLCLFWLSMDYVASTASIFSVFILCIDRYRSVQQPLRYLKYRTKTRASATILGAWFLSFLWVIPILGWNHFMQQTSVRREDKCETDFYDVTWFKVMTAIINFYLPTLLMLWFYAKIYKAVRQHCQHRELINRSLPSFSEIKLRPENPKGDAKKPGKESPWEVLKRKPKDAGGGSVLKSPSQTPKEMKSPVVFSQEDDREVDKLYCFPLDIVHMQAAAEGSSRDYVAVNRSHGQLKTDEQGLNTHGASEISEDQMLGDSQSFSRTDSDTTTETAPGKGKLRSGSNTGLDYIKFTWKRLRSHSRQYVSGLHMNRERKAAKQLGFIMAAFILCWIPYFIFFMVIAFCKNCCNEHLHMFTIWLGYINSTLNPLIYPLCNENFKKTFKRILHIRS

[4] = biological target: 5-hydroxytryptamine receptor 2B (Homo sapiens, UniProt P41595); assay: Antagonist activity at human 5HT2B receptor expressed in human SH-SY5Y cells by FLIPR assay
Chain of 5-hydroxytryptamine receptor 2B (P41595 whole entry): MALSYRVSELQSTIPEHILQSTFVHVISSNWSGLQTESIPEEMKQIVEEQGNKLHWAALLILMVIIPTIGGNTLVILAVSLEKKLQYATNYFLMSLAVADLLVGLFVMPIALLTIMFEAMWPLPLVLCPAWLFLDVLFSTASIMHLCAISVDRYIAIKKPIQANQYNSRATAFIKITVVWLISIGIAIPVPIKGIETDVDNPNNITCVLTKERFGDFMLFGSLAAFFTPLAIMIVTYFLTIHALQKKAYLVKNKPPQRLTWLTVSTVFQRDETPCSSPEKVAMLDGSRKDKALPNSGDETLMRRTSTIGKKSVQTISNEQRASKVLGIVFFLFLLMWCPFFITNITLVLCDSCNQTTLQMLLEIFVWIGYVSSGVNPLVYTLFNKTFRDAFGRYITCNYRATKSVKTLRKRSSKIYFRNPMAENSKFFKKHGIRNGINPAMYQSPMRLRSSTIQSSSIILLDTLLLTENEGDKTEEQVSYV

[5] = biological target: T1, 5-hydroxytryptamine receptor 2C (Homo sapiens, UniProt P28335); assay: Antagonist activity at human 5HT2C receptor expressed in human SH-SY5Y cells by FLIPR assay; type: functional, cell-based
T1 sequence (P28335 whole entry): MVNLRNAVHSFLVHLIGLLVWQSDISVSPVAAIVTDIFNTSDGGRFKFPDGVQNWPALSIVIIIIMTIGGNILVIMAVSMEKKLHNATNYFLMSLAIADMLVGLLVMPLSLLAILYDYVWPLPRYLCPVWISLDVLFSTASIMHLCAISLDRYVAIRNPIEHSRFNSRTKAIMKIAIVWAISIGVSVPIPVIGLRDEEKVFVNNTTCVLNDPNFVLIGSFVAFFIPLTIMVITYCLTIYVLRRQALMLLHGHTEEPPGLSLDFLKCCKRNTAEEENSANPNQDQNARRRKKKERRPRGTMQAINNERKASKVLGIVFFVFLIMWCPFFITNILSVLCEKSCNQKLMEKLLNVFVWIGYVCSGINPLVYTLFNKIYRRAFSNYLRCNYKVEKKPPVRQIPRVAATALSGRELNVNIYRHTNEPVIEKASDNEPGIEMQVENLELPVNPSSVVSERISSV

Cytochrome P450 2D6 = Cytochrome P450 2D6 (Homo sapiens, UniProt P10635); assay: Inhibition of human CYP2D6 transfected in bactosome expression system by spectrofluorimetry; type: ADME
Chain of Cytochrome P450 2D6 (P10635 whole entry): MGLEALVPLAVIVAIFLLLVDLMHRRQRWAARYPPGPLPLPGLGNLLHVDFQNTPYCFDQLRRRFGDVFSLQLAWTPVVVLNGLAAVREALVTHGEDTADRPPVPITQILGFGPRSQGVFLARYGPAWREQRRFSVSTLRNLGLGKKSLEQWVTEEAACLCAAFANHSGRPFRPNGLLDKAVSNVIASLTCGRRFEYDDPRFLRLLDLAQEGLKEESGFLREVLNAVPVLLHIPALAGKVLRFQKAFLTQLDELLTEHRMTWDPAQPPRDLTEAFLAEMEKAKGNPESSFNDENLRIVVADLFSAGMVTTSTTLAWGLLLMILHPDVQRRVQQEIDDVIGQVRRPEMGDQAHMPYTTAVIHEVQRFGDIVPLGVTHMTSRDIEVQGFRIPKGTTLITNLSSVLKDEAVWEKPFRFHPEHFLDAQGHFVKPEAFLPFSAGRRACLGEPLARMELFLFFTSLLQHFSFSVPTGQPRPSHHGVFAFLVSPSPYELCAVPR
Procedure, shortened: (§1)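 Recombinant human CYP Bactosomes (0.1 mg/mL) in 50 mM phosphate buffer, pH 7.4. Compound at 0.1-10 μM was preincubated with fluorogenic substrate for 10 min at 37 °C, and the reaction was started with an NADPH regenerating system. Metabolite fluorescence was followed for 10 min. Substrates: 1A2 ethoxyresorufin 0.5 μM; 2C9 FCA 50 μM; 2C19 BMC 10 μM; 2D6 MMC 10 μM; 3A4 DEF 1 μM or 7-BQ 25 μM. Run in triplicate.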

[6] = Blood clearance in Sprague-Dawley rat at 0.5 mg/kg, iv and 1 mg/kg, po; type: ADME, organism-based; settings: whole blood
Procedure, shortened: (§2)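 Male Sprague-Dawley rats, cassette dosing. Compounds were given as an iv bolus and as an oral suspension. Blood samples were taken at intervals up to 24 h, processed by protein precipitation and analysed by HPLC-MS/MS.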

[7] = Oral bioavailability in Sprague-Dawley rat at 1 mg/kg; type: ADME, organism-based; settings: in vivo; procedure, shortened: as §2
[8] = Fraction unbound in rat brain; type: ADME, tissue-based
[9] = Ratio of drug level in brain to blood in Sprague-Dawley rat at 0.5 mg/kg, iv and 1 mg/kg, po; type: ADME, organism-based; settings: read-out: BBR
Procedure, shortened: (§3)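 Male Sprague-Dawley rats, cassette dosing, iv bolus or oral suspension. Blood and brain levels were measured by protein precipitation and HPLC-MS/MS. Brain:blood ratio was taken from AUC0-8h after oral dosing, or at 1 h after iv dosing for one compound.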

Cytochrome P450 1A2 = biological target: T2, Cytochrome P450 1A2 (Homo sapiens, UniProt P05177); assay: Inhibition of human CYP1A2 transfected in bactosome expression system by spectrofluorimetry; type: ADME; procedure, shortened: as §1
T2 sequence (P05177 whole entry): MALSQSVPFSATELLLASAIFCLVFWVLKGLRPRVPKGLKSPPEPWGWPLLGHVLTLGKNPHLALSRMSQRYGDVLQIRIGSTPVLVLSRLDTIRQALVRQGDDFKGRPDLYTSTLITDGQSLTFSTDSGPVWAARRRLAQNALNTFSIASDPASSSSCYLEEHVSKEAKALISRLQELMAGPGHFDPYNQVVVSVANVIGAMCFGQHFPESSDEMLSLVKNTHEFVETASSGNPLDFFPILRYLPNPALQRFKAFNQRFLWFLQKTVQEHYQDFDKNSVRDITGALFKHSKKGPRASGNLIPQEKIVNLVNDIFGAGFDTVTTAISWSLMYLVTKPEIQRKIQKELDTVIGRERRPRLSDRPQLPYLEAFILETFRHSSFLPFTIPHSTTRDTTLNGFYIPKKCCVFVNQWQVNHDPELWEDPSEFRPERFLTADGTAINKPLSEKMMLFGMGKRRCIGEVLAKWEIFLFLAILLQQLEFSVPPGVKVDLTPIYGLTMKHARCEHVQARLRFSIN

[10] = Fraction unbound in rat blood; type: ADME, tissue-based
[11] = biological target: 5-hydroxytryptamine receptor 2A (Rattus norvegicus, UniProt P14842); assay: Displacement of [3H]ketanserin from 5HT2A receptor in Sprague-Dawley rat cortical membrane by liquid scintillation counting
Chain of 5-hydroxytryptamine receptor 2A (Rattus norvegicus, UniProt P14842) (P14842 whole entry): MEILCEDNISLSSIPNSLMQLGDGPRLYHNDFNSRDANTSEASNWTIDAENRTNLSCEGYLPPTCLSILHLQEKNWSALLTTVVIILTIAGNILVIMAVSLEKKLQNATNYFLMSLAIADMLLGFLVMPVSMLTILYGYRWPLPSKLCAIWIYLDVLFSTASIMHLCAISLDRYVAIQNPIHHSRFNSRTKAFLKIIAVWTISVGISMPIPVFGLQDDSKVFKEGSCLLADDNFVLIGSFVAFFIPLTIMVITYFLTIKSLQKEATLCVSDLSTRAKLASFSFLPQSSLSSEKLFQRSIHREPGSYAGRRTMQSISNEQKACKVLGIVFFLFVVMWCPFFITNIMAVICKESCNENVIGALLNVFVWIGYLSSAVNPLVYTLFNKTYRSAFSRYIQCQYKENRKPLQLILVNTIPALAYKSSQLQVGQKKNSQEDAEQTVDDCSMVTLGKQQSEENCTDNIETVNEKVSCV
Procedure, shortened: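 Cerebral cortex membranes from male Sprague-Dawley rats (200-250 g), 50 μg/well. Incubated with 1 nM [3H]ketanserin in 50 mM Tris-HCl, 10 mM MgCl2, pH 7.4, for 1 h at 37 °C with shaking. Filtered on PEI-soaked GF/B and counted by scintillation. Nonspecific binding with 10 μM mianserin. Ki by Cheng-Prusoff; mean of two experiments in duplicate.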

Histamine H1 receptor [12] = biological target: Histamine H1 receptor (Rattus norvegicus, UniProt P31390); assay: Displacement of [3H]pyrilamine from histamine H1 receptor in Sprague-Dawley rat cortical membrane by liquid scintillation counting
Chain of Histamine H1 receptor (Rattus norvegicus, UniProt P31390) (P31390 whole entry): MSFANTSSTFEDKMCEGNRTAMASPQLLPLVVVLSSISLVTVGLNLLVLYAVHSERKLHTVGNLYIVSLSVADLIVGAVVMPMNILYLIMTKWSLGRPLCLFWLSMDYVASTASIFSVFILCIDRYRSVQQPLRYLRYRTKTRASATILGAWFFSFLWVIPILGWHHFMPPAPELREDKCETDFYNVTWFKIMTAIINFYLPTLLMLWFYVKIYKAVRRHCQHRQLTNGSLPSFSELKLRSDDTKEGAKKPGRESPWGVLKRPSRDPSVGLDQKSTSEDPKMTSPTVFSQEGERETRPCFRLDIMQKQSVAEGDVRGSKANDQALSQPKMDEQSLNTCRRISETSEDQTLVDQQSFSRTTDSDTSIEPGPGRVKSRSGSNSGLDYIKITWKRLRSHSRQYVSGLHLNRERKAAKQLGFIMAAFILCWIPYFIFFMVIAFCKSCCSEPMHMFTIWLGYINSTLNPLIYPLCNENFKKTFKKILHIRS
Procedure, shortened: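 Cerebral cortex membranes from male Sprague-Dawley rats (200-250 g), 150 μg/well. Incubated with 0.6 nM [3H]pyrilamine in 50 mM HEPES, pH 7.4, for 2 h at room temperature. Filtered on PEI-soaked GF/B and counted by scintillation. Nonspecific binding with 10 μM cetirizine. Ki by Cheng-Prusoff; mean of two experiments in duplicate.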

[13] = Volume of distribution at steady state in Sprague-Dawley rat at 0.5 mg/kg, iv and 1 mg/kg, po; type: ADME, organism-based; settings: in vivo, read-out: Vdss; procedure, shortened: as §2
Cytochrome P450 2C9 = Cytochrome P450 2C9 (Homo sapiens, UniProt P11712); assay: Inhibition of human CYP2C9 transfected in bactosome expression system by spectrofluorimetry; type: ADME; procedure, shortened: as §1
[14] = Half life in Sprague-Dawley rat at 0.5 mg/kg, iv and 1 mg/kg, po; type: ADME, organism-based; settings: in vivo; procedure, shortened: as §2
Cytochrome P450 2C19 = Cytochrome P450 2C19 (Homo sapiens, UniProt P33261); assay: Inhibition of human CYP2C19 transfected in bactosome expression system by spectrofluorimetry; type: ADME; procedure, shortened: as §1
Chain of Cytochrome P450 2C19 (P33261 whole entry): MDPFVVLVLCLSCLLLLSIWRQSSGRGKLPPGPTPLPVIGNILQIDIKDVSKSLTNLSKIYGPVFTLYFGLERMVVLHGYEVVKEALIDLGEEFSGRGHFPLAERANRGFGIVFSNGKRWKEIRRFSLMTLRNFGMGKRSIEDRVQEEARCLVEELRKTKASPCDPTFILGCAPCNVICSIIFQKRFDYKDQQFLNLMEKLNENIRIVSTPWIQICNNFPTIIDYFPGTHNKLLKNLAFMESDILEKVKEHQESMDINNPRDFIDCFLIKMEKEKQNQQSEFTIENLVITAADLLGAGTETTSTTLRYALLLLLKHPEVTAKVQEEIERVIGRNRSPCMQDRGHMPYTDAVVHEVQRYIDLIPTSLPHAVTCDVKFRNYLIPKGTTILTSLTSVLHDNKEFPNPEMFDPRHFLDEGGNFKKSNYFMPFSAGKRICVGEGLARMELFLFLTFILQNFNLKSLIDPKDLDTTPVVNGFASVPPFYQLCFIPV

[15] = biological target: Voltage-gated inwardly rectifying potassium channel KCNH2 (Homo sapiens, UniProt Q12809); assay: Displacement of [3H]dofetilide from human ERG by scintillation proximity assay
Chain of Voltage-gated inwardly rectifying potassium channel KCNH2 (Q12809 whole entry): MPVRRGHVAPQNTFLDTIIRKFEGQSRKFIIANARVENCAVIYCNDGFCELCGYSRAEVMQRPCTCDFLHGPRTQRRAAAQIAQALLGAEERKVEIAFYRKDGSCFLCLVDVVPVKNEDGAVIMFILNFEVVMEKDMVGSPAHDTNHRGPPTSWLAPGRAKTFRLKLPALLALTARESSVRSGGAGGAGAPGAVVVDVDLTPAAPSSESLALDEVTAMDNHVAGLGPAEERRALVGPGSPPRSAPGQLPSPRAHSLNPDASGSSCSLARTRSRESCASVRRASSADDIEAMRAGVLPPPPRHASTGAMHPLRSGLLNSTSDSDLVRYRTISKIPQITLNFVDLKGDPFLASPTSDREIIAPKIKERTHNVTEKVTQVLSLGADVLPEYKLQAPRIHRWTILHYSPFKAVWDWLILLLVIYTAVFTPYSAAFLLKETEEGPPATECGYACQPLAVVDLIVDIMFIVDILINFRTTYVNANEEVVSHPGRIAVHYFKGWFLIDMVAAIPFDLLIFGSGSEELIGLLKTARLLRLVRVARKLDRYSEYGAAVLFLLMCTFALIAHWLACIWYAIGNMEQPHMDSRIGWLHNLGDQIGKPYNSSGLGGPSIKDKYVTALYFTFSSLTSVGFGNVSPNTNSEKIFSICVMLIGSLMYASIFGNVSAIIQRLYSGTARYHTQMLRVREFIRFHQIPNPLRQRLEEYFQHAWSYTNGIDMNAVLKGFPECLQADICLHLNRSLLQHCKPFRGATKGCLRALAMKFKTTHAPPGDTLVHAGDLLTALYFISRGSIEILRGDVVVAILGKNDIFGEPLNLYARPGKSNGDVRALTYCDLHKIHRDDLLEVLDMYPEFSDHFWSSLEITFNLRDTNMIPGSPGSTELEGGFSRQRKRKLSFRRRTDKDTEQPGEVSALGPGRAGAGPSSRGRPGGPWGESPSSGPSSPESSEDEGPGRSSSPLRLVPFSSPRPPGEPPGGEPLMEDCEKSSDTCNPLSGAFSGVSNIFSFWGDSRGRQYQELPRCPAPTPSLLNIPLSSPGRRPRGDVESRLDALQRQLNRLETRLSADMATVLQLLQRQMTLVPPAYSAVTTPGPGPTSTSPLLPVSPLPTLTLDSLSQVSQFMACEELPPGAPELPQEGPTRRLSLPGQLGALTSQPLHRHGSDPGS

Cytochrome P450 3A4 = Cytochrome P450 3A4 (Homo sapiens, UniProt P08684); assay: Inhibition of human CYP3A4 transfected in bactosome expression system by spectrofluorimetry; type: ADME; procedure, shortened: as §1
[16] = Ratio of drug level in brain to blood in Sprague-Dawley rat at 1 mg/kg, iv and 3 mg/kg, po; type: ADME, organism-based; settings: read-out: BBR; procedure, shortened: as §3
[17] = Blood clearance in Sprague-Dawley rat at 1 mg/kg, iv and 3 mg/kg, po; type: ADME, organism-based; settings: whole blood; procedure, shortened: as §2
[18] = Volume of distribution at steady state in Sprague-Dawley rat at 1 mg/kg, iv and 3 mg/kg, po; type: ADME, organism-based; settings: in vivo, read-out: Vdss; procedure, shortened: as §2
[19] = Oral bioavailability in Sprague-Dawley rat at 3 mg/kg; type: ADME, organism-based; settings: in vivo; procedure, shortened: as §2
[20] = Half life in Sprague-Dawley rat at 1 mg/kg, iv and 3 mg/kg, po; type: ADME, organism-based; settings: in vivo; procedure, shortened: as §2

Ki [2]	Ki (Histamine H1 receptor [3])	Ki [4]	Ki [5]	IC50 (Cytochrome P450 2D6)	fraction unbound [8]	IC50 (Cytochrome P450 1A2)	fraction unbound [10]	Ki [11]	Ki (Histamine H1 receptor [12])	IC50 (Cytochrome P450 2C9)	IC50 (Cytochrome P450 2C19)	IC50 (Cytochrome P450 3A4)	SMILES	IC50 [15]	other results
0.0126 µM	0.00398 µM	0.0158 µM	0.00794 µM	–	–	–	–	–	–	–	–	–	CN(C)C1CC[C@]2(Cc3ccccc3Cc3ccccc32)C1 (stereo partly drawn)	–	pKi [1]: < 6
0.0316 µM	0.0316 µM	0.398 µM	0.0631 µM	> 10 µM	0.023	> 10 µM	0.08	0.0692 µM	0.00537 µM	> 10 µM	> 10 µM	> 10 µM	O=C(O)[C@]12C[C@H]1CN(C1CC[C@]3(Cc4ccccc4Cc4ccccc43)C1)C2 (stereo partly drawn)	> 39.8 µM	clearance [6]: 5 mL/min/kg; bioavailability [7]: 62%; Kp [9]: 2.2; Vd [13]: 2.4 L/kg; half-life [14]: 5.3 h
0.0501 µM	0.0398 µM	> 2 µM	1 µM	> 10 µM	0.02	> 10 µM	0.084	0.355 µM	0.0123 µM	> 10 µM	> 10 µM	> 10 µM	O=C(O)C1(F)CCN(C2CC[C@]3(Cc4ccccc4Cc4ccccc43)C2)CC1 (stereo partly drawn)	> 39.8 µM	Kp [16]: 0.1; clearance [17]: 61 mL/min/kg; Vd [18]: 3.8 L/kg; bioavailability [19]: 22%; half-life [20]: 1.2 h
